# Article PMC9054070 (RSC Advances, 2020)
# “And” between values parts separate entries of the source, which are not always exact repeats. Identical values can stand only once. Like-named read-outs stand apart in the source and are kept apart here.
# What was measured:
# HepG2 cell line = assay: Cytotoxic screening using MTT assay, HepG2; assay type: cell-based; conditions: Homo sapiens, HepG2, 48 h, read-out: IC50 (μM) HepG2
# MCF-7 cell line = assay: Cytotoxic screening using MTT assay, MCF-7; assay type: cell-based
# Outline: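 MTT cytotoxicity read-out on MCF-7 cells; IC50 from a sigmoidal log-concentration curve; 5-fluorouracil run alongside as reference drug.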
# normal cell line GMSC = assay: Cytotoxic screening using MTT assay, normal cell line GMSC; assay type: cell-based; conditions: read-out: IC50 (μM) GMSC
# [1] = system: Ehrlich Ascites Carcinoma (EAC); assay: In vivo anti-tumor activity in EAC-bearing mice; conditions: for percentage MST ratio (T/C%) / percentage increase in life span (ILS%): compared to EAC control; for percentage cell growth inhibition (CGI%) / tumor volume / total tumor cell count / packed cell volume (PCV%): day 18; for tumor volume: EAC control 19.5 mL; for total tumor cell count: EAC control 19.9; for packed cell volume (PCV%): EAC control 36.72%
# [2] = Homo sapiens, MCF7, 48 h, read-out: IC50 (μM) MCF-7, MTT assay, 48 h treatment
# [3] = read-out: IC50 (μM) MCF-7, MTT assay, 48 h treatment
structure (smiles),measurement,setting,value
"O=c1[nH]ncc2c1[nH]c1ccccc12 [Compound 2, 3,5-Dihydro-4H-pyridazino[4,5-b]indol-4-one]",IC50,HepG2 cell line,22.8 µM
same,IC50,MCF-7 cell line; [2],9.43 µM
"N#CCCn1ncc2c3ccccc3n(CCC#N)c2c1=O [Compound 3, 3,3′-(4-oxo-3H-pyridazino[4,5-b]indole-3,5(4H)-diyl)dipropanenitrile]",IC50,HepG2 cell line,> 50 µM
"C=CCn1c2ccccc2c2cn[nH]c(=O)c21 [Compound 5, 5-Allyl-3,5-dihydro-4H-pyridazino[4,5-b]indol-4-one]",IC50,HepG2 cell line,> 50 µM
same,IC50,MCF-7 cell line; [2],> 50 µM
same,IC50,normal cell line GMSC; 48 h,> 50 µM
"O=c1[nH]cc(F)c(=O)[nH]1 [Compound 5-FU, reference compound]",percentage MST ratio (T/C%),[1]; EAC-bearing mice,166%
same,percentage increase in life span (ILS%),[1]; EAC-bearing mice,66%
same,percentage cell growth inhibition (CGI%),[1]; ascetic peritoneal fluid,38.67%
same,tumor volume,[1]; ascetic peritoneal fluid,12.6 mL
same,total tumor cell count,[1]; ascetic peritoneal fluid,12.2 × 10^7 cells per mL
same,packed cell volume (PCV%),[1]; ascetic peritoneal fluid,23.78%
same,IC50,MCF-7 cell line; [3],6.98 µM
same,IC50,"normal cell line GMSC; MTT assay, 48 h treatment, normal cell line",> 50 µM
"O=c1[nH]ncc2c3ccccc3n(Cc3ccccc3)c12 [Compound 6, 5-Benzyl-3,5-dihydro-4H-pyridazino[4,5-b]indol-4-one]",IC50,MCF-7 cell line; [2],29.5 µM
same,IC50,normal cell line GMSC; 48 h,> 50 µM
"C=CCn1ncc2c3ccccc3n(CC=C)c2c1=O [Compound 8, 3,5-Diallyl-3,5-dihydro-4H-pyridazino[4,5-b]indol-4-one]",IC50,MCF-7 cell line; [2],17 µM
"O=c1c2c(cnn1Cc1ccccc1)c1ccccc1n2Cc1ccccc1 [Compound 9, 3,5-Dibenzyl-3,5-dihydro-4H-pyridazino[4,5-b]indol-4-one]",IC50,MCF-7 cell line; [2],> 50 µM
"CCOC(=O)Cn1c2ccccc2c2cn[nH]c(=O)c21 [Compound 10, Ethyl 2-(4-oxo-3,4-dihydro-5H-pyridazino[4,5-b]indol-5-yl)acetate]",IC50,HepG2 cell line,36.7 µM
same,IC50,MCF-7 cell line; [2],12.4 µM
same,IC50,normal cell line GMSC; 48 h,> 50 µM
"CCOC(=O)Cn1ncc2c3ccccc3n(CC(=O)OCC)c2c1=O [Compound 11, Diethyl 2,2′-(4-oxo-3H-pyridazino[4,5-b]indole-3,5(4H)-diyl)diacetate]",IC50,HepG2 cell line,18.8 µM
same,IC50,MCF-7 cell line; [2],9.07 µM
same,IC50,normal cell line GMSC; 48 h,> 50 µM
"NNC(=O)Cn1c2ccccc2c2cn[nH]c(=O)c21 [Compound 12, 2-(4-Oxo-3,4-dihydro-5H-pyridazino[4,5-b]indol-5-yl)acetohydrazide]",IC50,HepG2 cell line,12.8 µM
same,percentage MST ratio (T/C%),[1]; EAC-bearing mice,172%
same,percentage increase in life span (ILS%),[1]; EAC-bearing mice,72%
same,percentage increase in body weight (IBW%),"[1]; EAC-bearing mice, untreated EAC control 43.65%",19.27% and 15.56%
same,percentage cell growth inhibition (CGI%),[1]; ascetic peritoneal fluid,50.74%
same,percentage of viable cells,"[1]; ascetic peritoneal fluid, day 18, trypan blue exclusion, EAC control 91.9%",59.6%
same,tumor volume,[1]; ascetic peritoneal fluid,11.9 mL
same,total tumor cell count,[1]; ascetic peritoneal fluid,9.8 × 10^7 cells per mL
same,packed cell volume (PCV%),[1]; ascetic peritoneal fluid,19.32%
same,IC50,MCF-7 cell line; [2],4.24 µM
same,IC50,MCF-7 cell line; [3],4.25 µM
same,IC50,normal cell line GMSC; 48 h,> 50 µM
